In ChEMBL document CHEMBL1800057, “Discovery of dual inducible/neuronal nitric oxide synthase (iNOS/nNOS) inhibitor development candidate 4-((2-cyclobutyl-1H-imidazo[4,5-b]pyrazin-1-yl)methyl)-7,8-difluoroquinolin-2(1H)-one (KD7332) part 2: identification of a novel, potent, and selective series of benzimidazole-quinolinone …” (J Med Chem, 2010):

Columns and labels:
[1] = target: Nitric oxide synthase, inducible (Homo sapiens, UniProt P35228); test: Inhibition of human iNOS expressed in HEK293 cells assessed as inhibition of nitric oxide production after 18 hrs using 2,3-diaminonaphthalene by fluorescence assay; type: cell-based
Method in brief: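 HEK293 cells grown to ~70% confluence in DMEM/10% FBS with pen/strep, transiently transfected with 10 μg human or murine iNOS plasmid plus Fugene 6 for 4 h at 37 °C, 10% CO2. Cells replated at 5e5 cells/mL and dosed with compound at once; 1400W (100 μM final) as positive control. After 18 h, DAN (10 μg/mL final) in HCl (0.1 N final) added for 20 min at room temperature. Fluorescence read after NaOH (0.12 N final).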

Nitric oxide synthase 1 = Nitric oxide synthase 1 (Homo sapiens, UniProt P29475); test: Inhibition of human nNOS expressed in HEK293 cells assessed as inhibition ionomycin induced nitric oxide production incubated for 24 hrs measured after 18 hrs of ionomycin challenge using 2,3-diaminonaphthalene by fluorescence assay; type: cell-based
Method in brief: (§1)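 HEK293 cells transfected for 4 h at 37 °C with human nNOS (10 μg) or human eNOS (15 μg) plasmid (Fugene 6, 3:1). Cells replated at 5e5 cells/mL and dosed with compound at once; SEITU (100 μM final) as positive control. After 24 h, cells activated with A23187 (83 nM final) for eNOS or ionomycin (30 μM final) for nNOS. NO read 18 h later as nitrite-DAN fluorescence.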

Nitric oxide synthase 3 = target: T1, Nitric oxide synthase 3 (Homo sapiens, UniProt P29474); test: Inhibition of human eNOS expressed in HEK293 cells assessed as inhibition A23187 induced nitric oxide production incubated for 24 hrs measured after 18 hrs of […] challenge using 2,3-diaminonaphthalene by fluorescence assay; type: cell-based; method in brief: as §1
T1 sequence (P29474 whole entry): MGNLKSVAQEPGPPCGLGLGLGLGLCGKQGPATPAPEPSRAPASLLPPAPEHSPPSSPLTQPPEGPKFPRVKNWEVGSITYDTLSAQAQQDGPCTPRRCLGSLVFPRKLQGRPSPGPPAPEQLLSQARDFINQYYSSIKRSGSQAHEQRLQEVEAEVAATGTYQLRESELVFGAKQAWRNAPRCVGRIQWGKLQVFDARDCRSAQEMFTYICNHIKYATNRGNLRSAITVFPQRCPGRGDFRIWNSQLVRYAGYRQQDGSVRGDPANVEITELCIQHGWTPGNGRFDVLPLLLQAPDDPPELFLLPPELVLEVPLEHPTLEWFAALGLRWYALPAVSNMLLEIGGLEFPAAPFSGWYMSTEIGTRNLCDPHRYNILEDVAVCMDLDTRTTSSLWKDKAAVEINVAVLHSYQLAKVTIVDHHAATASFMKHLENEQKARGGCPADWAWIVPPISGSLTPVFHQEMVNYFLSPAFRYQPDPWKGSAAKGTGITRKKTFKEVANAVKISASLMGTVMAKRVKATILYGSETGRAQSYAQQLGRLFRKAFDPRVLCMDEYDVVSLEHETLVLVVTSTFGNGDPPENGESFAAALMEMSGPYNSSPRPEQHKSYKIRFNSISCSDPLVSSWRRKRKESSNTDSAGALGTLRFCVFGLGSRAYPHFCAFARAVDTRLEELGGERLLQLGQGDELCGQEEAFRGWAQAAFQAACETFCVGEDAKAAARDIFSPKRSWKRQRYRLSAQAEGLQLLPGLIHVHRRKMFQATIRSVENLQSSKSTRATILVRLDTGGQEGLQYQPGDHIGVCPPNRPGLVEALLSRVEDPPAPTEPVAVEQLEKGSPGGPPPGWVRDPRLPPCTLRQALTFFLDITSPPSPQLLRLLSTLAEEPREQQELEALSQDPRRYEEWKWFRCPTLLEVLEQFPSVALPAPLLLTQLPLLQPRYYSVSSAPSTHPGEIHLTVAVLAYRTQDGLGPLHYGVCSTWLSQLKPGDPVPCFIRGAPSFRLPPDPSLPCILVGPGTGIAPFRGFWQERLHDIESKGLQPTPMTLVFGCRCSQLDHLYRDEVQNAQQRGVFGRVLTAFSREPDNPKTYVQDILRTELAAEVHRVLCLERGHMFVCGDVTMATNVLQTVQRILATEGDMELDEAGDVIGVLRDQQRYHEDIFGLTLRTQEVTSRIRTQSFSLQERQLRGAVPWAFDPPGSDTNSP

Liver = test: Half life in mouse liver microsomes assessed as formation of oxidation product and glucuronide conjugate; type: ADME, Microsome
Method in brief: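 Mouse liver microsomes run under combined phase I oxidation and phase II glucuronide conjugation; half-life reported in minutes.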

Homo sapiens [2] = species on record: Homo sapiens; test: Ratio of IC50 for human eNOS to EC50 for human iNOS
Homo sapiens [3] = species on record: Homo sapiens; test: Ratio of IC50 for human nNOS to EC50 for human iNOS
[4] = target: T2, Nitric oxide synthase 3 (Homo sapiens) (UniProt P29474); test: Inhibition of human eNOS expressed in HEK293 cells assessed as inhibition A23187 induced nitric oxide production at 100 uM incubated for 24 hrs measured after 18 hrs of […] challenge using 2,3-diaminonaphthalene by fluorescence assay; type: cell-based
T2 sequence (whole entry): T1 sequence (P29474 whole entry)

Sequence of Nitric oxide synthase 1 (P29475 whole entry): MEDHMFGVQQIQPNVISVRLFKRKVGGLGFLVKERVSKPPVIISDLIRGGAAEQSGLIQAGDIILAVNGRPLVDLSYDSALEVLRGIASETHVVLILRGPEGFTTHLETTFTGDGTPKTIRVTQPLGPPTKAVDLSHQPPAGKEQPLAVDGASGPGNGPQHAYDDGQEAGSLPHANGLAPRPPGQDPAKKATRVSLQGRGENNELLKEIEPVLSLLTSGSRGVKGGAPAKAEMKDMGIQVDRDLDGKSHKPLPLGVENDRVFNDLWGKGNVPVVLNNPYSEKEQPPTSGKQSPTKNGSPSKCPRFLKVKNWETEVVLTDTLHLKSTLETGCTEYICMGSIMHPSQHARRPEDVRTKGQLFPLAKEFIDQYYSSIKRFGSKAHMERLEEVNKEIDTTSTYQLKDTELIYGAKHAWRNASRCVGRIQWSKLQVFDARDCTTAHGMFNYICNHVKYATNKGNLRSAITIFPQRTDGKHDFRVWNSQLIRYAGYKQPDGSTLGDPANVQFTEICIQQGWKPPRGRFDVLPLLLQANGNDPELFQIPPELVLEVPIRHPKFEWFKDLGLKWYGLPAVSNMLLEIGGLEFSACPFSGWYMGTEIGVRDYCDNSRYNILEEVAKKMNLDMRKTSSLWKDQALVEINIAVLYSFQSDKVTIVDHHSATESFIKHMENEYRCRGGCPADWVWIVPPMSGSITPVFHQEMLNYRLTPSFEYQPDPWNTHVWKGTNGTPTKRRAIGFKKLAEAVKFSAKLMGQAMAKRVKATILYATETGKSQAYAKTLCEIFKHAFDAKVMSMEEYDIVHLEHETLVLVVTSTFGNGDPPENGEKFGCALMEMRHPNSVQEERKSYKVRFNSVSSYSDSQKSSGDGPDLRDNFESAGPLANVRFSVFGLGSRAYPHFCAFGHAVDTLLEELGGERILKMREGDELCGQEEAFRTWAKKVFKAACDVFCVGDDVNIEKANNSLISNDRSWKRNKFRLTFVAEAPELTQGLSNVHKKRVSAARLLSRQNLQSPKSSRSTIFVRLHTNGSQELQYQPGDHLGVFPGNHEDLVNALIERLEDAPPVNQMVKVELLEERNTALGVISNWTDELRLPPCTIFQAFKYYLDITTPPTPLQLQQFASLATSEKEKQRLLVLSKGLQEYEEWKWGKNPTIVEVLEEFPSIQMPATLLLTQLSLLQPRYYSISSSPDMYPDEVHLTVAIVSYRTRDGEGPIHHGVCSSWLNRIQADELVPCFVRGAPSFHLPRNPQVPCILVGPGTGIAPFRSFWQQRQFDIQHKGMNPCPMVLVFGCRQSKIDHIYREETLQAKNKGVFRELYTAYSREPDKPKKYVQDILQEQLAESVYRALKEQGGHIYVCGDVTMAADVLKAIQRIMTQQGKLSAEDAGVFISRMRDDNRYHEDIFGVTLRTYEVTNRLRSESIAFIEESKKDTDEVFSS
Sequence of Nitric oxide synthase, inducible (P35228 whole entry): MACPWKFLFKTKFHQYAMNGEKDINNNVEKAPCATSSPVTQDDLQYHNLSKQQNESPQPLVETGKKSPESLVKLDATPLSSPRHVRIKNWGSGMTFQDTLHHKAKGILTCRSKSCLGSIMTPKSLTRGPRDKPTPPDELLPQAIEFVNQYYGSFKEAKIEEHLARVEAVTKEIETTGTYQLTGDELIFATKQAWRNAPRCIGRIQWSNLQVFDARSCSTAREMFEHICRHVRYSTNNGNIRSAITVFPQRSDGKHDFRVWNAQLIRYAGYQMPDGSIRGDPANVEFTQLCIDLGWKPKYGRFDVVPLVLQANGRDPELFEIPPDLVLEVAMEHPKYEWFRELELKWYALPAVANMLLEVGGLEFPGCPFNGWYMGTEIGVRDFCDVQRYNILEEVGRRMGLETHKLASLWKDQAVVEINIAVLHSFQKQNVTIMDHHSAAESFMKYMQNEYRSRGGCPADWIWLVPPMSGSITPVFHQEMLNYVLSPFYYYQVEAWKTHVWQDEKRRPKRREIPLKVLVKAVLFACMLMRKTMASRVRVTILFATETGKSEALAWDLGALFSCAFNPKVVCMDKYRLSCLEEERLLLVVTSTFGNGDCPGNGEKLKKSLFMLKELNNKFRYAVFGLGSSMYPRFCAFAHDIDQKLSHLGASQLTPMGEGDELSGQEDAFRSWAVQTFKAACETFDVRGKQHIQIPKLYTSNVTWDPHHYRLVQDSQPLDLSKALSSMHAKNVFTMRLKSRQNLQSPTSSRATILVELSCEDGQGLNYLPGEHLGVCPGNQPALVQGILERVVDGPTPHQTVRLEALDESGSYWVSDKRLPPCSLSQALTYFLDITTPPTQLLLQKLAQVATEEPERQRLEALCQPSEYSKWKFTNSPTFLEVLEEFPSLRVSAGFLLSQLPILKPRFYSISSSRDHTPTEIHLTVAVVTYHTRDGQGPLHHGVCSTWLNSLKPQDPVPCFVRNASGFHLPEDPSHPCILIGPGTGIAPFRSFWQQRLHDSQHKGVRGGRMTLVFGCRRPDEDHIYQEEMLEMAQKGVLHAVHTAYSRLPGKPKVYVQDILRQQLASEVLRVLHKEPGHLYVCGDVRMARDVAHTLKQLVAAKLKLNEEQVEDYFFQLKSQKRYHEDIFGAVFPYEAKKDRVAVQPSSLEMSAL

Structure (SMILES) | EC50 [1] | EC50 (Nitric oxide synthase 1) | EC50 (Nitric oxide synthase 3) | t1/2 (Liver) | Ratio EC50 (Homo sapiens [2]) | Ratio EC50 (Homo sapiens [3]) | inhibition [4]
CCCc1nc2ccccc2n1Cc1cc(=O)[nH]c2c(F)c(F)ccc12 | 730 nM | 690 nM | 1300 nM | > 2 h | 1.8 | 0.9 | –
O=c1cc(Cn2c(CC3CCC3)nc3ccccc32)c2ccc(F)c(F)c2[nH]1 | 540 nM | 650 nM | 2900 nM | 0.467 h | 5.4 | 1.2 | –
O=c1cc(Cn2c(CC3CC3)nc3ccccc32)c2ccc(F)c(F)c2[nH]1 | 600 nM | 950 nM | 3900 nM | > 2 h | 6.5 | 1.6 | –
CC(C)CCc1nc2ccccc2n1Cc1cc(=O)[nH]c2c(F)c(F)ccc12 | 1360 nM | 650 nM | > 100000 nM | > 2 h | > 74 | 0.5 | < 50%
O=c1cc(Cn2c(C3CC(F)(F)C3)nc3nccnc32)c2ccc(F)c(F)c2[nH]1 | 120 nM | 1100 nM | 9200 nM | > 2 h | 77 | 9.2 | –
O=c1cc(Cn2c(-c3ccncc3)nc3ccccc32)c2ccc(F)c(F)c2[nH]1 | 2200 nM | 2900 nM | 4200 nM | 1.07 h | 1.9 | 1.3 | –
COc1ccnc2c1nc(C1CCC1)n2Cc1cc(=O)[nH]c2c(F)c(F)ccc12 | 210 nM | 1300 nM | > 100000 nM | > 2 h | > 480 | 6.2 | < 50%
O=c1cc(Cn2c(C3CCCC3)nc3nccnc32)c2ccc(F)c(F)c2[nH]1 | 280 nM | 1000 nM | > 100000 nM | > 2 h | > 360 | 3.6 | –
Cc1ncsc1-c1nc2ccccc2n1Cc1cc(=O)[nH]c2c(F)cccc12 | 3700 nM | 4300 nM | 15000 nM | > 2 h | 4.1 | 1.2 | –
CC(C)c1nc2nccnc2n1Cc1cc(=O)[nH]c2c(F)c(F)ccc12 | 850 nM | 610 nM | 13000 nM | > 2 h | 15 | 0.7 | –
O=c1cc(Cn2c(C3CCCCC3)nc3ccccc32)c2ccc(F)c(F)c2[nH]1 | 8900 nM | 5000 nM | > 100000 nM | > 2 h | > 11 | 0.6 | < 50%
Cc1cnccc1-c1nc2ccccc2n1Cc1cc(=O)[nH]c2c(F)c(F)ccc12 | 340 nM | 990 nM | 1300 nM | > 2 h | 3.8 | 2.9 | –
O=c1cc(Cn2c(C3CCC3)nc3c(Cl)ccnc32)c2ccc(F)c(F)c2[nH]1 | 270 nM | 760 nM | > 100000 nM | 0.6 h | > 370 | 2.8 | < 50%
Cc1ccnc2c1nc(C1CCC1)n2Cc1cc(=O)[nH]c2c(F)c(F)ccc12 | 270 nM | 1600 nM | > 100000 nM | 1.53 h | > 800 | – | < 50%
O=c1cc(Cn2c(C3CCC3)nc3cnccc32)c2ccc(F)c(F)c2[nH]1 | 18000 nM | 24000 nM | 21000 nM | > 2 h | 1.2 | 1.3 | –
CC(C)Cc1nc2nccnc2n1Cc1cc(=O)[nH]c2c(F)cccc12 | 290 nM | 6800 nM | > 100000 nM | > 2 h | > 350 | 23 | –
O=c1cc(Cn2c(C3CCC3)nc3ncccc32)c2ccc(F)c(F)c2[nH]1 | 590 nM | 520 nM | 8800 nM | > 2 h | 15 | 0.9 | –
CC(C)Cc1nc2nccnc2n1Cc1cc(=O)[nH]c2c(F)c(F)ccc12 | – | – | – | – | 440 | 3.4 | –
O=c1cc(Cn2c(C3CCCC3)nc3ccccc32)c2ccc(F)c(F)c2[nH]1 | 750 nM | 770 nM | > 100000 nM | > 2 h | > 133 | 1 | < 50%
O=c1cc(Cn2c(C3CCC3)nc3ccncc32)c2ccc(F)c(F)c2[nH]1 | 460 nM | 730 nM | > 100000 nM | – | > 220 | 1.6 | < 50%
Cc1ncsc1C(=O)N(Cc1cc(=O)[nH]c2c(F)cccc12)c1ccccc1 | – | – | – | – | > 500 | > 50 | –
O=c1cc(Cn2c(C3CC(F)(F)C3)nc3nccnc32)c2cccc(F)c2[nH]1 | – | – | – | – | > 460 | 14 | –
O=c1cc(Cn2c(C3CC3)nc3ccccc32)c2ccc(F)c(F)c2[nH]1 | 1600 nM | 1400 nM | 6800 nM | > 2 h | 4.3 | 0.9 | –
